From PubChem
Hits are enriched below; roughly 3.1% of the tested compounds scored in any of these assays.
HSF1 inhib = HSF1 inhibitors in luciferase reporter cells, primary screen, cell-based, NIH3T3, luminescence; hit rate 0.77% among 300,000; NIH3T3-HGL HSE-luciferase, MG132-induced, luminescence 8 h; active compounds read low; AID 2098, 2009; activity change, negative = inhibition, % at 7.5 µM (by protocol);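 active = more than half of replicate wells show activity change below -50%, luminescence cut by over half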;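 note: luciferase reports HSF-1 transcriptional activity via heat shock element; 0% = median of DMSO wells and -100% = zero luminescence signal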
HSP90 refold inh = HSP90 inhibitors, primary screen, cell lysate, luminescence; Heat shock protein HSP 90 (rabbit reticulocyte lysate; luciferase refolding); Rabbit reticulocyte lysate, luciferase refolding luminescence, 3 h; inhibition, % at 5.6 µM; hit rate 0.91% among 290,000; AID 1789, 2009;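 active = inhibition above the screen-wide mean plus 3 SD, computed separately per campaign, cut at about 16% in these data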;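 note: 0% = DMSO wells and 100% = 60 µM geldanamycin wells; inhibitors lower the luminescence because luciferase stays unfolded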
Hsp70 activator = Hsp70 transcriptional activators, primary screen, cell-based, HeLa, Hsp70 promoter luciferase, luminescence, 10 µM. HeLa Hsp70 promoter luciferase reporter; scaled: vehicle 0, proteasome-inhibitor control 100%. AID 1203, 2008. activation, % at 10 µM. hit rate 0.04% among 200,000;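 active = activation above the mean across all tested compounds plus 3 SD, cutoff set per campaign, cut at about 5.5% in these data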;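 note: 100% = MG132 at 30 µM as the positive control and 0% = DMSO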
HKDC1 inhibitor = HKDC1 hexokinase inhibitors, primary screen, biochemical, fluorescence, uHTS | Q2TB90 | recombinant HKDC1, G6PDH/diaphorase resazurin coupled fluorescence | inhibition, % at 20 µM | hit rate 0.16% among 340,000;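 active = inhibition above about 35% when tested at 20 µM, limit read from the data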;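 note: plate controls were DMSO wells with enzyme for no effect and DMSO wells lacking enzyme for full effect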
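Material: recombinant HKDC1 hexokinase; Amount: HKDC1 at 5 µg/mL; Medium: Tris pH 8.0 buffer with MgCl2, Tween-20, BSA, BME; Schedule: 90 min reaction incubation at room temperature, dark; Technique: coupled resazurin fluorescence, excitation 525 nm, emission 613 nm.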
HSF-1 act = HSF-1 activators, primary screen, NIH3T3-HGL cells, MG132 stress, luminescence, single point | hit rate 1.7% among 300,000 | NIH3T3-HGL HSF-1 luciferase reporter, 8 h; 100% = twice DMSO control signal | activation, % at 9 µM | AID 504408, 2011;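 active = mean replicate activation of at least 50% with a set share of replicates each reaching 50%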;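 note: 0% = median of the neutral control wells and 100% = twice that signal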
TbHK1 inh = Trypanosoma brucei hexokinase 1 inhibitors, primary screen, biochemical, G6PDH-coupled NADH absorbance, MLSCN library | inhibition, % at 10 µM | hit rate 0.11% among 220,000 | AID 1430, 2008 | recombinant TbHK1, G6PDH-coupled NADH A340;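 active = inhibition of 50% or more in the single-dose primary screen; inactive = inhibition below 50%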
The depositor's hits bear a star; / = no result shown.

SMILES	HSF1 inhib	HSP90 refold inh	Hsp70 activator	HKDC1 inhibitor	HSF-1 act	TbHK1 inh
O=C(NCC(=O)N1CC(O)CC1C(=O)N1CC(O)CC1C(=O)OCc1ccccc1)OCc1ccccc1 (centres undefined)	-1.1	1.8	-0.1	17.7	-3.0	0.8
C/C(N)=C(/C#N)C(=O)CSc1nnc(Nc2ccccc2)s1	29.7	3.4	0.2	-4.1	55.3*	1.0
O=C(CCNC(=O)c1ccc(Br)cc1)NC1CCCc2ccccc21 (centres undefined)	12.1	/	/	-5.6	6.0	/
O=C(NC1CCCCC1)C(c1ccncc1)N(Cc1ccccc1)C(=O)c1ccc(-c2ccccc2)[nH]1 (centres undefined)	35.1	2.1	0.1	3.0	55.5*	-5.4
CC(=O)c1csc(COc2ccc(Cl)cc2)n1	24.3	0.9	/	-4.2	61.2*	-4.2
CN(C)c1ccc(/C=C/C(=O)c2ccccc2O)cc1	24.0	6.1	0.1	-1.6	57.9*	-6.9
COc1ccccc1NC(=O)CN1CCCCCC1	0.1	-5.1	/	-7.4	23.4	/
Oc1c(Br)cc(Br)cc1C=Nc1ccc2c(c1)OCO2	/	0.9	-0.3	11.0	/	-7.3
O=C(c1ccco1)N1CCN(CC(=O)N2CCCc3c2c(=O)oc2ccc(O)cc32)CC1	-0.9	1.2	-0.4	1.8	1.3	-12.6
Cc1ccc(NC(=O)OC(C)N2CCCCC2)cc1NC(=O)OC(C)N1CCCCC1 (centres undefined)	/	/	/	-8.7	/	/
Cc1ccc2c(Cl)c(C(=O)NCCc3ccccc3)sc2c1	40.6	-3.8	0.3	-11.0	76.6*	12.7
OCCN(Cc1ccccc1)Cc1ccccc1Cl	3.5	-3.0	-0.5	-7.1	13.3	7.1
O=C(COC(=O)c1cncc(Br)c1)NCc1ccccc1	14.1	-3.3	-0.4	-1.9	53.2*	-6.7
O=C(Nc1ccccc1C(=O)O)c1ccc2c(c1)C(=O)N(c1cccc([N+](=O)[O-])c1)C2=O	0.0	0.0	/	7.0	-10.0	/
COc1ccc(NC(=O)C#Cc2ccccc2)cc1	41.0	-1.1	/	-0.6	54.2*	/
Cc1nn(CC(C)C(=O)N2CCN(S(=O)(=O)c3ccc(Cl)cc3)CC2)c(C)c1C (centres undefined)	-9.7	3.9	/	-2.8	22.5	/
O=C(CSc1nncn1-c1ccccc1)Nc1cc(F)ccc1F	-5.5	-3.5	/	-7.2	20.2	/
COc1ccccc1C(=O)NC(=S)Nc1ccccc1N1CCCC1	-57.8*	0.8	/	/	-62.5	/
Cc1ccc(S(=O)(=O)N2CCN(C(=O)c3c(-c4ccccc4)noc3C)CC2)c(C)c1	-75.8*	-3.6	/	-1.5	-79.4	/
COc1cc(C2NC(=O)NC(C)=C2C(=O)OC2CCCCC2)cc(Cl)c1O (centres undefined)	37.9	1.6	/	5.0	62.3*	/
CC(=O)Nc1ccc(SCC(=O)N2CCN(S(=O)(=O)c3ccccc3)CC2)cc1	-57.2*	-3.1	/	2.1	-64.6	/
COc1ccc(-c2nc3cc(C)ccn3c2NCc2ccc3c(c2)OCO3)cc1	21.2	1.3	-0.4	1.4	54.6*	5.9
Cc1cc(C)c(C)c(OCC(=O)O/N=C(\N)c2ccccn2)c1	4.0	-0.8	-0.1	-10.5	16.3	-2.2
Cc1ccc(N/N=C(\C#N)C(=N)N2CCCCCC2)cc1	24.7	4.8	-0.1	-4.6	47.8	-19.6
O=C(CSc1nncs1)Nc1ccc(N2CCCCC2)cc1	/	/	/	-2.5	/	/
SMILES	HSF1 inhib	HSP90 refold inh	Hsp70 activator	HKDC1 inhibitor	HSF-1 act	TbHK1 inh
COc1ccc(CN(CCCN2CCOCC2)C(=O)Nc2cccc(Cl)c2)cc1OC	-52.1*	-1.7	-0.4	-9.3	-60.6	-11.3
Cc1cccc(C(=O)NC(=S)NNC(=O)c2ccccc2Cl)c1	-86.2*	-0.2	-0.2	-18.5	-89.1	-2.3
O=C1ON=C(c2ccccc2)/C1=C\c1ccco1	0.8	0.7	/	-3.9	-14.7	16.1
CCc1ccc(NC(=O)c2sccc2-n2cccc2)cc1	15.4	1.9	0.0	0.7	53.2*	-5.2
CCOC(=O)N1CCC(NC(=O)CS(=O)(=O)Cc2nc(-c3cccc(Cl)c3)oc2C)CC1	9.2	-4.8	/	-4.5	17.4	/
COc1ccc(CCNCc2cc(C)n(-c3ccc(OC)cc3)c2C)cc1	17.6	5.1	/	-1.4	66.9*	/
Cc1ccccc1N=Cc1ccc[nH]1	/	/	/	-2.8	/	/
CC(=O)OCC1OC(n2cc(F)c(=O)[nH]c2=O)C(OC(C)=O)C1OC(C)=O (centres undefined)	0.1	/	/	4.8	0.3	/
O=C1c2ccccc2C(=O)N1CCCCSc1nnnn1-c1ccccc1	18.9	-0.9	0.0	-0.4	53.3*	-3.0
Cc1ccc(S(=O)(=O)N(CC(=O)N2CCc3ccccc3C2)c2ccc(Cl)c(Cl)c2)cc1	-87.6*	-1.0	-0.4	-2.4	-90.6	1.1
C(=N\Nc1nc2ccccc2[nH]1)/c1cccs1	99.4	-4.1	-0.1	-8.9	112.9*	-55.3
Clc1ccc(-c2cn3c(n2)-c2ccccc2C3)cc1Cl	18.3	1.9	-0.3	-0.4	52.9*	-10.5
O=C(c1ccccc1)N1CCOC(O)(c2ccccc2)C1c1ccccc1 (centres undefined)	/	/	/	6.3	/	/
COc1ccc(C(=O)NC2CCN(C(=S)NCc3ccco3)CC2)cc1	33.0	-0.1	-0.2	-10.6	55.9*	-4.6
CCOC(=O)C1CCN(c2ncnc3c2cnn3-c2ccc(Cl)cc2)CC1	-7.0	1.7	-0.4	-0.7	-18.2	18.7
COC(=O)c1sc(NC(=O)CN2CCN(c3cccc(Cl)c3)CC2)c(C(=O)OC)c1C	/	/	/	2.6	/	/
O=C(N[C@@H]1CCC(=O)N(CC[C@H](Oc2ccccc2)c2ccccc2)CC1)OCc1ccccc1	13.4	-0.9	/	0.7	19.6	/
Cc1cc(C)n2cc(COc3ccc4ccccc4c3)nc2n1	25.0	4.7	-0.1	0.9	66.7*	-4.6
OC[C@H]1O[C@H](OC[C@H]2OC(O)[C@H](O)[C@@H](O)[C@@H]2O)[C@H](O)[C@@H](O)[C@@H]1O (some centres undefined)	/	/	/	-3.9	/	/
CCc1ccccc1NC1=NCC(=O)N1Cc1ccccc1	-13.5	-1.5	-0.2	4.9	-19.9	9.5
O=C(Nc1cccc2ccccc12)c1ccc([N+](=O)[O-])s1	40.6	3.0	0.2	-5.6	70.9*	1.3
Cc1cccc(S(=O)(=O)c2c(N)n(Cc3ccco3)c3nc4ccccc4nc23)c1	24.9	1.9	-0.4	9.5	27.8	-12.3
Cc1nc(-c2cc(-c3ccc(Cl)cc3)no2)cs1	47.0	0.5	/	-1.3	70.8*	/
Cc1nnnn1/C(=C\c1ccccc1)C(=O)OCC(=O)Nc1cccc(S(=O)(=O)N(C)C)c1	/	/	/	-2.9	/	/
O=C(NC(=S)Nc1nc2ccc(F)cc2s1)c1ccco1	47.7	1.6	-0.1	10.9	89.4*	-21.2
